# From PubChem BioAssay
# Hits are enriched below; roughly 3.6% of the tested compounds scored in any of these assays.
# RAM network inh: yeast RAM network inhibition; actives 1.8% (n = 190,000); S. cerevisiae dse1pr::URA3 reporter, 5-FOA growth OD615, 2 d; analog-sensitive cbk1-as2 kinase mutant strain; inhibition, % at 50 µM;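 active = inhibition above a set limit, 3 SD over mean compound inhibition, cut at about 8.4% in these data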;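 also: 0% = DMSO-only wells with no growth and 100% = 10 µM 1-NA-PP1 full growth; inhibition rescues growth on 5-FOA so higher OD means more RAM inhibition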
# Phagocyt inh: blocks phagocytosis by macrophages | J774A.1 macrophage IgG-bead phagocytosis, imaging | inhibition, % at 5 µM | actives 0.07% (n = 110,000);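 active = inhibition above the mean of the plate negative controls plus 5 SD, cut at about 13% in these data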;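 also: phagocytic index as fraction of beads internalized from green versus red external bead signal; plate controls were DMSO negative control for no effect and cytochalasin-D positive control for full effect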
# Measles CPE: protection of cells from measles virus; AID 841; protection (pct of control), % at 4 µM; Measles virus-infected cells, CPE protection, absorbance; actives 1.5% (n = 140,000); in the data active = protection mostly above about 24%, no sharp cut-off; inactive = mostly below about 26%
# Yeast life ext: extends the lifespan of yeast | S. cerevisiae growth with nicotinamide, OD615; deaD strain in restrictive glucose medium | inhibition of the nicotinamide effect, % at 10 µM | actives 0.68% (n = 130,000);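 active = inhibition above a set limit, placed 3 SD over the median of all compounds, cut at about 26% in these data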;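 also: 0% = nicotinamide-treated wells and 100% = cells grown without nicotinamide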
#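 Material: Modified budding yeast, DeaD strain | Medium: Restrictive glucose medium | Probe or stimulus: 1.5 mM nicotinamide | Dosing: Single dose 10 µM compound, 0.25% DMSO | Times: 48 h at 30 °C | Technique: OD615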
# Yeast growth inh: yeast BB579 growth reduction in restrictive medium; actives 0.51% (n = 140,000); S. cerevisiae BB579 growth, OD615, 48 h; inhibition, % at 10 µM; AID 804;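 active = inhibition above a set limit, 3 SD over the mean compound inhibition, cut at about 44% in these data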
#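 System: Saccharomyces cerevisiae DeaD strain BB579, replicative lifespan model yeast. Buffer or medium: restrictive glucose-based CSMM-D medium. Doses: one dose, 10 µM compound with 0.25% DMSO. Timing: 4 h preincubation and 48 h exposure at 30 °C. Detection: turbidity as optical density at 615 nm. Benchmarks: amphotericin B 10 µg/mL, positive.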
# * hit, by the source's call; · = no result given.
SMILES,RAM network inh,Phagocyt inh,Measles CPE,Yeast life ext,Yeast growth inh
COCCOC(=O)C1=C(C)N(Cc2ccccc2)C(=O)NC1c1ccc(OC)cc1 (stereo not given),4,-1,52*,-11,1
COc1ccc(CN2CCN(C(=O)C3CCC(CNS(=O)(=O)c4ccc(C)cc4)CC3)CC2)c(OC)c1OC (stereo not given),-1,·,·,·,·
O=C(CCCN1C(=O)c2ccccc2C1=O)Nc1sc2c(c1C(=O)NCc1ccco1)CCC2,4,-1,2,0,-29
CCOC(=O)CSc1nnc(-c2ccc(Cl)cc2Cl)o1,1,-1,42*,-19,-35
Cn1c(CSCc2ccc(Cl)cc2)n[nH]c1=S,1,·,·,·,·
COc1ccc(OCCSc2nnc3sc4ccccc4n23)cc1,-1,1,47*,-5,-20
CCCN1C2=NCCCN2c2ccccc21,3,·,7,-9,3
CCOc1ccc(C(=O)C(CN2CCOCC2)c2ccccc2)cc1 (stereo not given),3,-3,16,49*,-71
CCSC1=N/C(=C\c2cccc(F)c2)C(=O)S1,-2,-6,5,4,-34
C=CCn1c(SCC(=O)c2cccs2)nc2sc(C)c(C)c2c1=O,6,·,8,·,-42
Cc1cc(/C=C\c2nc(O)c([N+](=O)[O-])c(=O)[nH]2)c(C)n1-c1ccccc1,8.7*,·,·,·,·
CCCn1c(Nc2nc3ccccc3n2C)nc2ccccc21,0,-4,2,-30,90*
O=C(N/N=C/c1cccc([N+](=O)[O-])c1)C1CC1c1ccccc1 (stereo not given),0,-6,4,-3,-31
C=C(C(=O)c1ccccc1)C(C)CC(=O)c1ccccc1 (stereo not given),0,-9,8,34*,-17
CCN(CC)S(=O)(=O)c1cc(NC(=O)C(CC(C)C)NC(N)=O)ccc1C (stereo not given),1,·,·,·,·
Cc1c(NC(=O)CSc2nc3ccccc3n2C)c(=O)n(-c2ccccc2)n1C,0,-1,28,-7,-16
CCCCCC1CCC(c2n[nH]c(=S)n2C)CC1 (stereo not given),4,·,·,·,·
COc1ccc(-c2cc(C(=O)N3CCN(c4ncccn4)CC3)c3ccccc3n2)c(OC)c1,1,-2,14,-5,59*
Cc1ccnc(N=Cc2c(O)ccc3oc4c(c23)CCCC4)c1,0,-7,10,45*,-54
FC(F)(F)c1cnc2c(-c3ccccc3)n[nH]c2c1,3,·,·,·,·
CCOc1ccc(OCC(=O)c2c(O)c3ccccc3oc2=O)cc1,0,0,7,44*,-10
CCCn1c(=S)[nH]c2cc(C(=O)N3CCc4ccccc43)ccc2c1=O,3,1,12,-5,-11
CC(C)CNC(=S)NC1CC2CCCC(C1)N2Cc1ccco1 (stereo not given),0,·,4,-22,-50
Cc1nc2ccccc2c2nc3ccccc3n12,2,0,9,-19,92*
Cc1oc(C(C)(C)C)cc1C(=O)N1CCCC1C(=O)O (stereo not given),0,·,26*,·,-19
SMILES,RAM network inh,Phagocyt inh,Measles CPE,Yeast life ext,Yeast growth inh
CCc1cccc2c(C(=O)COC(=O)c3ccccc3)c[nH]c12,-1,-7,28*,3,-17
CN=c1scc(-c2cccs2)n1/N=C/c1ccccc1O,8.9*,1,15,-5,-8
Cc1noc(C)c1COC(=O)c1cccnc1Cl,0,·,·,·,·
COc1ccc(CCn2c(-c3ccccc3)nc3c(c(=O)c4ccccc4n3C)c2=O)cc1,3,-5,15,31*,-58
O=C(Cc1ccc(Cl)c(Cl)c1)Nc1cccc(S(=O)(=O)N2CCOCC2)c1,7,·,·,·,·
O=S(=O)(c1ccccc1)c1nc(NCc2cccnc2)sc1Cl,2,·,·,·,·
O=C(NCc1ccccc1)C1=C[C@H](C2CCCCC2)C[C@H](OCc2ccc(CO)cc2)O1,11*,·,·,·,·
Cc1ccccc1Oc1nnc(-c2cccs2)c2ccccc12,4,0,4,-2,-6
